Results from ChEMBL document CHEMBL1121743, “Synthesis and antibacterial activity of 1-(arylamino)-1H-pyrroles and 4-(1H-pyrrol-1-ylimino)-2,5-cyclohexadienes” (1981).
≈ marks a conversion by molar mass, not a printed value. Calls of active or inactive are those of the source. No cut-off for these calls is given here.

Tests used:
Proteus mirabilis [1] = assay: In vitro minimum inhibitory concentration against Proteus mirabilis; assay type: functional
Summary of the method: (§1)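 Compounds were dissolved in water, or in water with the minimum DMSO needed to keep them in solution, and tested by an established dilution method. A ">" prefix means the DMSO solvent blank was inhibitory at that level.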

Staphylococcus aureus [2] = assay: In vitro minimum inhibitory concentration against Staphylococcus aureus; assay type: functional; summary of the method: as §1
Staphylococcus aureus [3] = assay: Minimum inhibitory dilution of medicated rat urine tested in vitro for antibacterial activity against Staphylococcus aureus; Equal to 1:2; assay type: functional
Proteus mirabilis [4] = assay: Minimum inhibitory dilution of medicated rat urine tested in vitro for antibacterial activity against Proteus mirabilis; Equal to 1:4; assay type: functional
Mus musculus [5] = assay: Antitubercular activity (25 mg/kg) in the 31-day murine mice model; NA=Not active; assay type: functional, organism-based
Summary of the method: (§2)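 Female Swiss mice (14–16 g), 10 per treated group and 20 infected controls, were infected i.v. with 0.1 mL of a 2 mg/mL M. tuberculosis H37Rv suspension. Oral dosing was in 0.5 mL 1.0% gum tragacanth, starting day 3 post-infection, twice daily, 5 days/week for 4 weeks. Percent survival was recorded at day 31; active meant survival consistently >80%.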

Mus musculus [6] = assay: Antitubercular activity (6.25 mg/kg) in the 31-day murine mice model; NA=Not active; assay type: functional, organism-based; summary of the method: as §2
Mus musculus [7] = assay: Antitubercular activity (50 mg/kg) in the 31-day murine mice model; NA=Not active; assay type: functional, organism-based; summary of the method: as §2
Mus musculus [8] = assay: Antitubercular activity (12.5 mg/kg) in the 31-day murine mice model; NA=Not active; assay type: functional, organism-based; summary of the method: as §2
Staphylococcus aureus [9] = assay: Minimum inhibitory dilution of medicated rat urine tested in vitro for antibacterial activity against Staphylococcus aureus; Less than 1:2; assay type: functional
Proteus mirabilis [10] = assay: Minimum inhibitory dilution of medicated rat urine tested in vitro for antibacterial activity against Proteus mirabilis; Less than 1:2; assay type: functional
Mus musculus [11] = assay: Antitubercular activity (3.1 mg/kg) in the 31-day murine mice model; NA=Not active; assay type: functional, organism-based; summary of the method: as §2
Mus musculus [12] = assay: Antitubercular activity (100 mg/kg) in the 31-day murine mice model; NA=Not active; assay type: functional, organism-based; summary of the method: as §2
Proteus mirabilis [13] = assay: Minimum inhibitory dilution of medicated rat urine tested in vitro for antibacterial activity against Proteus mirabilis; Equal to 1:128; assay type: functional
Summary of the method: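 Female Sprague-Dawley rats (160–200 g), in groups of three, got 50 mg/kg orally in 1.0% gum tragacanth (1 mL/100 g), with a second 50 mg/kg dose 8 h later. Pooled 24-h urine was centrifuged, ultrafiltered and stored at −20 °C. It was serially diluted twofold in tryptose phosphate broth with inoculum (18-h culture at OD 0.1, then 1:250) and incubated 18 h at 37 °C. MID is the highest dilution without visible growth.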

Staphylococcus aureus [14] = assay: Minimum inhibitory dilution of medicated rat urine tested in vitro for antibacterial activity against Staphylococcus aureus; Equal to 1:16; assay type: functional
Staphylococcus aureus [15] = assay: Minimum inhibitory dilution of medicated rat urine tested in vitro for antibacterial activity against Staphylococcus aureus; Equal to 1:4; assay type: functional
Mus musculus [16] = assay: Antitubercular activity (50 mg/kg) in the 31-day murine mice model; assay type: functional; summary of the method: as §2
Mus musculus [17] = assay: Antitubercular activity (6.25 mg/kg) in the 31-day murine mice model; assay type: functional; summary of the method: as §2
Mus musculus [18] = assay: Antitubercular activity (25 mg/kg) in the 31-day murine mice model; assay type: functional; summary of the method: as §2
Mus musculus [19] = assay: Antitubercular activity (100 mg/kg) in the 31-day murine mice model; assay type: functional; summary of the method: as §2
Proteus mirabilis [20] = assay: Minimum inhibitory dilution of medicated rat urine tested in vitro for antibacterial activity against Proteus mirabilis; Equal to 1:16; assay type: functional
Mus musculus [21] = assay: Antitubercular activity (12.5 mg/kg) in the 31-day murine mice model; assay type: functional; summary of the method: as §2
Mus musculus [22] = assay: Antitubercular activity (3.1 mg/kg) in the 31-day murine mice model; assay type: functional; summary of the method: as §2
Staphylococcus aureus [23] = assay: Minimum inhibitory dilution of medicated rat urine tested in vitro for antibacterial activity against Staphylococcus aureus; Equal to 1:8; assay type: functional
Proteus mirabilis [24] = assay: Minimum inhibitory dilution of medicated rat urine tested in vitro for antibacterial activity against Proteus mirabilis; Equal to 1:32; assay type: functional
Proteus mirabilis [25] = assay: Minimum inhibitory dilution of medicated rat urine tested in vitro for antibacterial activity against Proteus mirabilis; Equal to 1:8; assay type: functional
[26] = Proteus mirabilis, read-out: MIC
[27] = Staphylococcus aureus, read-out: MIC

SMILES	MIC (Proteus mirabilis [1]; [26]) [µg/mL]	MIC (Staphylococcus aureus [2]; [27]) [µg/mL]	MID (Staphylococcus aureus [9])	MID (Proteus mirabilis [10])	further results
NC1=CC(=O)C=C/C1=N/n1cccc1	125 (≈ 668 µM)	15.6 (≈ 83.3 µM)	–	–	MID (Staphylococcus aureus [3]): 0.5; MID (Proteus mirabilis [4]): 0.25
Cc1ccc(C(=O)Oc2ccc(N(C(=O)c3ccc(C)cc3)n3cccc3)cc2)cc1	> 62.5	125 (≈ 305 µM)	<0.5	<0.5	Survival (Mus musculus [5]): inactive; Survival (Mus musculus [6]): inactive; Survival (Mus musculus [7]): inactive; Survival (Mus musculus [8]): inactive; Survival (Mus musculus [11]): inactive; Survival (Mus musculus [12]): inactive
CCn1cc(C(=O)O)c(=O)c2ccc(C)nc21 [NALIDIXIC ACID]	15.6 (≈ 67.2 µM)	62.5 (≈ 269 µM)	–	–	MID (Proteus mirabilis [13]): 0.00781; MID (Staphylococcus aureus [14]): 0.0625
c1ccc(Nc2ccc(Nn3cccc3)cc2)cc1	> 250	31.3 (≈ 126 µM)	<0.5	<0.5	–
Cc1ccc(C)n1Nc1ccc(O)cc1	15.6 (≈ 77.1 µM)	≤ 7.8	–	<0.5	MID (Staphylococcus aureus [15]): 0.25
Oc1cccc(Nn2cccc2)c1	500 (≈ 2870 µM)	62.5 (≈ 359 µM)	<0.5	<0.5	–
C1=CC(=Nn2cccc2)C=CC1=Nn1cccc1	> 62.5	> 125	–	–	Survival (Mus musculus [16]): 100%; Survival (Mus musculus [17]): 80%; Survival (Mus musculus [18]): 100%; Survival (Mus musculus [19]): 100%; MID (Staphylococcus aureus [14]): 0.0625; MID (Proteus mirabilis [20]): 0.0625; Survival (Mus musculus [21]): 100%; Survival (Mus musculus [22]): 10%
Oc1ccc(Nn2cccc2)c(Cl)c1	> 125	62.5 (≈ 300 µM)	<0.5	0.5	–
CC1=CC(=Nn2cccc2)C=C(C)C1=O	> 125	31.3 (≈ 156 µM)	–	<0.5	MID (Staphylococcus aureus [15]): 0.25
Oc1ccc(Nn2cccc2)c2ccccc12	62.5 (≈ 279 µM)	≤ 7.8	–	< 0.5	MID (Staphylococcus aureus [15]): 0.25
CC1=CC(=N/n2cccc2)/C=CC/1=N/n1cccc1	> 62.5	> 62.5	<0.5	<0.5	–
CN(c1ccc(O)cc1)n1cccc1	> 250	125 (≈ 664 µM)	<0.5	<0.5	–
C1=CC(=Nn2cccc2)C=CC1=Nn1cccc1 [AZAROLE]	–	–	–	–	MID (Staphylococcus aureus [23]): 0.125; Survival (Mus musculus [17]): 100%; MID (Proteus mirabilis [24]): 0.03125; MIC (Proteus mirabilis [1]): >125 µg/mL; MIC (Staphylococcus aureus [2]): >62.5 µg/mL; Survival (Mus musculus [21]): 80%; Survival (Mus musculus [22]): 70%
O=C1C=C/C(=N/n2cccc2)c2ccccc21	> 62.5	31.3 (≈ 141 µM)	–	<0.5	MID (Staphylococcus aureus [3]): 0.5
O=C(N[C@H](CO)[C@H](O)c1ccc([N+](=O)[O-])cc1)C(Cl)Cl [CHLORAMPHENICOL]	> 62.5	3.9 (≈ 12.1 µM)	–	–	MID (Proteus mirabilis [25]): 0.125; MID (Staphylococcus aureus [14]): 0.0625
C1=CC(=Nn2cccc2)C=CC1=Nc1ccccc1	> 62.5	> 62.5	<0.5	<0.5	–
O=Nc1ccc(Nn2cccc2)cc1	250 (≈ 1340 µM)	125 (≈ 668 µM)	<0.5	<0.5	–
CC(=O)Oc1ccc(N(C(C)=O)n2cccc2)cc1	> 125	> 250	–	<0.5	Survival (Mus musculus [5]): inactive; Survival (Mus musculus [6]): inactive; Survival (Mus musculus [7]): inactive; Survival (Mus musculus [8]): inactive; MID (Staphylococcus aureus [3]): 0.5; Survival (Mus musculus [11]): inactive; Survival (Mus musculus [12]): inactive
